Laboratory results taken from ChEMBL document CHEMBL4610035, “Synthesis and biological evaluation of novel 3-benzylcoumarin-imidazolium salts” (Bioorg Med Chem Lett, 2020).
pIC50: −log10 of the molar value.

Experiments:
HL-60 = assay: Antiproliferative activity against human HL60 cells assessed as growth inhibition incubated up to 4 days by MTS assay; assay type: functional, cell-based; settings: HL-60, 96 h
In short: (§1)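 Five human tumour cell lines were assayed by MTS. IC50 is the compound concentration that cuts optical density of treated cells by 50% relative to untreated cells. Mean of three independent determinations.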

SMMC-7721 [1] = assay: Antiproliferative activity against human SMMC7721 cells assessed as growth inhibition incubated up to 4 days by MTS assay; assay type: functional, cell-based; settings: SMMC-7721, 96 h; in short: as §1
A549 = assay: Antiproliferative activity against human A549 cells assessed as growth inhibition incubated up to 4 days by MTS assay; assay type: functional, cell-based; settings: A549, 96 h; in short: as §1
MCF7 = assay: Antiproliferative activity against human MCF7 cells assessed as growth inhibition incubated up to 4 days by MTS assay; assay type: functional, cell-based; settings: MCF7, 96 h; in short: as §1
SW480 = assay: Antiproliferative activity against human SW480 cells assessed as growth inhibition incubated up to 4 days by MTS assay; assay type: functional, cell-based; settings: SW480, 96 h; in short: as §1
SMMC-7721 [2] = assay: Induction of apoptosis in human SMMC7721 cells assessed as viable cells at 2 uM after 48 hrs by Annexin-V/PI-staining based flow cytometry (reference value: 96.9%); assay type: functional; settings: SMMC-7721, 48 h, read-out: Activity
SMMC-7721 [3] = assay: Induction of apoptosis in human SMMC7721 cells assessed as early apoptotic cells at 2 uM after 48 hrs by Annexin-V/PI-staining based flow cytometry (reference value: 1.25%); assay type: functional
SMMC-7721 [4] = assay: Induction of apoptosis in human SMMC7721 cells assessed as late apoptotic cells at 2 uM after 48 hrs by Annexin-V/PI-staining based flow cytometry (reference value: 0.649%); assay type: functional
SMMC-7721 [5] = assay: Induction of apoptosis in human SMMC7721 cells assessed as necrotic cells at 2 uM after 48 hrs by Annexin-V/PI-staining based flow cytometry (reference value: 1.24%); assay type: functional
SMMC-7721 [6] = assay: Induction of apoptosis in human SMMC7721 cells assessed as viable cells at 4 uM after 48 hrs by Annexin-V/PI-staining based flow cytometry (reference value: 96.9%); assay type: functional; settings: SMMC-7721, 48 h, read-out: Activity
SMMC-7721 [7] = assay: Induction of apoptosis in human SMMC7721 cells assessed as early apoptotic cells at 4 uM after 48 hrs by Annexin-V/PI-staining based flow cytometry (reference value: 1.25%); assay type: functional
SMMC-7721 [8] = assay: Induction of apoptosis in human SMMC7721 cells assessed as late apoptotic cells at 4 uM after 48 hrs by Annexin-V/PI-staining based flow cytometry (reference value: 0.649%); assay type: functional
SMMC-7721 [9] = assay: Induction of apoptosis in human SMMC7721 cells assessed as necrotic cells at 4 uM after 48 hrs by Annexin-V/PI-staining based flow cytometry (reference value: 1.24%); assay type: functional
SMMC-7721 [10] = assay: Induction of apoptosis in human SMMC7721 cells assessed as viable cells at 8 uM after 48 hrs by Annexin-V/PI-staining based flow cytometry (reference value: 96.9%); assay type: functional; settings: SMMC-7721, 48 h, read-out: Activity
SMMC-7721 [11] = assay: Induction of apoptosis in human SMMC7721 cells assessed as early apoptotic cells at 8 uM after 48 hrs by Annexin-V/PI-staining based flow cytometry (reference value: 1.25%); assay type: functional
SMMC-7721 [12] = assay: Induction of apoptosis in human SMMC7721 cells assessed as late apoptotic cells at 8 uM after 48 hrs by Annexin-V/PI-staining based flow cytometry (reference value: 0.649%); assay type: functional
SMMC-7721 [13] = assay: Induction of apoptosis in human SMMC7721 cells assessed as necrotic cells at 8 uM after 48 hrs by Annexin-V/PI-staining based flow cytometry (reference value: 1.24%); assay type: functional
SMMC-7721 [14] = assay: Induction of cell cycle arrest in human SMMC7721 cells assessed as accumulation at G0/G1 phase at 2 uM after 24 hrs by propidium iodide staining based flow cytometric analysis (reference value: 63.71 +/- 0.31%); assay type: functional
SMMC-7721 [15] = assay: Induction of cell cycle arrest in human SMMC7721 cells assessed as accumulation at G0/G1 phase at 4 uM after 24 hrs by propidium iodide staining based flow cytometric analysis (reference value: 63.71 +/- 0.31%); assay type: functional
SMMC-7721 [16] = assay: Induction of cell cycle arrest in human SMMC7721 cells assessed as accumulation at G0/G1 phase at 8 uM after 24 hrs by propidium iodide staining based flow cytometric analysis (reference value: 63.71 +/- 0.31%); assay type: functional
SMMC-7721 [17] = assay: Induction of cell cycle arrest in human SMMC7721 cells assessed as accumulation at S phase at 2 uM after 24 hrs by propidium iodide staining based flow cytometric analysis (reference value: 23.26 +/- 0.57%); assay type: functional
SMMC-7721 [18] = assay: Induction of cell cycle arrest in human SMMC7721 cells assessed as accumulation at S phase at 4 uM after 24 hrs by propidium iodide staining based flow cytometric analysis (reference value: 23.26 +/- 0.57%); assay type: functional
SMMC-7721 [19] = assay: Induction of cell cycle arrest in human SMMC7721 cells assessed as accumulation at S phase at 8 uM after 24 hrs by propidium iodide staining based flow cytometric analysis (reference value: 23.26 +/- 0.57%); assay type: functional
SMMC-7721 [20] = assay: Induction of cell cycle arrest in human SMMC7721 cells assessed as accumulation at G2/M phase at 2 uM after 24 hrs by propidium iodide staining based flow cytometric analysis (reference value: 6.70 +/- 0.63%); assay type: functional
SMMC-7721 [21] = assay: Induction of cell cycle arrest in human SMMC7721 cells assessed as accumulation at G2/M phase at 4 uM after 24 hrs by propidium iodide staining based flow cytometric analysis (reference value: 6.70 +/- 0.63%); assay type: functional
SMMC-7721 [22] = assay: Induction of cell cycle arrest in human SMMC7721 cells assessed as accumulation at G2/M phase at 8 uM after 24 hrs by propidium iodide staining based flow cytometric analysis (reference value: 6.70 +/- 0.63%); assay type: functional
SMMC-7721 [23] = assay: Induction of cell cycle arrest in human SMMC7721 cells assessed as accumulation at sub-G1 phase at 2 uM after 24 hrs by propidium iodide staining based flow cytometric analysis (reference value: 3.173 +/- 0.26%); assay type: functional
SMMC-7721 [24] = assay: Induction of cell cycle arrest in human SMMC7721 cells assessed as accumulation at sub-G1 phase at 4 uM after 24 hrs by propidium iodide staining based flow cytometric analysis (reference value: 3.173 +/- 0.26%); assay type: functional
SMMC-7721 [25] = assay: Induction of cell cycle arrest in human SMMC7721 cells assessed as accumulation at sub-G1 phase at 8 uM after 24 hrs by propidium iodide staining based flow cytometric analysis (reference value: 3.173 +/- 0.26%); assay type: functional

## Cc1cc2c(cc1C)[n+](CC(=O)c1ccc3ccccc3c1)cn2C(c1ccccc1)c1cc2ccccc2oc1=O.[Br-] (centres undefined)
HL-60
  pIC50: 5.68
SMMC-7721 [1]
  pIC50: 5.42
A549
  pIC50: 5.35
MCF7
  pIC50: 5.69
SW480
  pIC50: 5.63
SMMC-7721 [2]
  viability at 2 µM: 96.4%
SMMC-7721 [3]
  Activity: 1.3%
SMMC-7721 [4]
  Activity: 0.698%
SMMC-7721 [5]
  Activity: 1.58%
SMMC-7721 [6]
  viability at 4 µM: 93.2%
SMMC-7721 [7]
  Activity: 4.82%
SMMC-7721 [8]
  Activity: 1.39%
SMMC-7721 [9]
  Activity: 0.541%
SMMC-7721 [10]
  viability at 8 µM: 60.9%
SMMC-7721 [11]
  Activity: 25.6%
SMMC-7721 [12]
  Activity: 11.2%
SMMC-7721 [13]
  Activity: 2.27%
SMMC-7721 [14]
  Activity: 65.02%
SMMC-7721 [15]
  Activity: 67.69%
SMMC-7721 [16]
  Activity: 70.88%
SMMC-7721 [17]
  Activity: 21.82%
SMMC-7721 [18]
  Activity: 22.47%
SMMC-7721 [19]
  Activity: 16.42%
SMMC-7721 [20]
  Activity: 6.92%
SMMC-7721 [21]
  Activity: 7.59%
SMMC-7721 [22]
  Activity: 9.68%
SMMC-7721 [23]
  Activity: 3.25%
SMMC-7721 [24]
  Activity: 5.16%
SMMC-7721 [25]
  Activity: 2.54%
